Results on one compound are retold here after ChEMBL document CHEMBL2176966, “Discovery of 6,7-dihydro-5H-pyrrolo[2,3-a]pyrimidines as orally available G protein-coupled receptor 119 agonists” (J Med Chem, 2012).

Data set [1] is described as follows: Ratio of drug level brain to plasma in rat at 30 mg/kg. Type of data set: ADME, organism-based. The arrangement: dose 30 mg/kg. Conditions: read-out: BPR.
Data set [2] in a line: Cmax in rat at 30 mg/kg. The arrangement: dose 30 mg/kg. Conditions: in vivo. Format: ADME, organism-based.
The test system of data set [3] is Mus musculus. The data set is described as follows: Toxicity in C57BL/6 mouse assessed as effect on food intake at 10 mg/kg, po measured up to 24 hrs. Type of data set: organism-based. The arrangement: dose 10 mg/kg, route oral. The following applies: in vivo. Summed up: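 Individually housed male C57BL/6 mice were fasted overnight and given 10 mg/kg. Normal-chow hoppers were weighed and returned. Hopper weights were recorded at 1, 2, 4, 6 and 24 h post-dose and compared with vehicle-treated mice.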

The test system of data set [4] is Rattus norvegicus. The data set can be described thus: Increase of C-peptide level in Wistar rat at 10 mg/kg, po up to 5 mins. Type of data set: functional, organism-based. Further details: dose 10 mg/kg. Put shortly:
(§1)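 Male Wistar rats (300–350 g) with jugular and femoral vein catheters, one week post-surgery, fasted overnight. Randomized to vehicle (n = 19) or oral compound (n = 8). About 90 min after gavage, a hyperglycemic clamp was started: a glucose bolus into the femoral vein, then variable-rate infusion holding glucose at 190–210 mg/dL. Serum C-peptide was measured by RIA, first phase 0–5 min and second phase 10–90 min.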

Data set [5] deals with Rattus norvegicus. The data set can be described thus: Increase of C-peptide level in Wistar rat at 10 mg/kg, po after 10 to 90 mins. Further details: dose 10 mg/kg. Type of data set: functional, organism-based. Summed up: as §1
The subject of data set [6] is Rattus norvegicus. The data set can be described thus: Increase of glucose infusion rate in Wistar rat at 10 mg/kg, po. Format: functional, organism-based. Further details: dose 10 mg/kg. Summed up:
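Catheterized male Wistar rats (300–350 g, jugular and femoral lines, one week recovery) were fasted overnight and gavaged with vehicle (n = 19) or compound (n = 8). After ~90 min, an IV glucose bolus over 15–30 s was followed by variable-rate glucose infusion. The infusion was adjusted to clamp plasma glucose at 190–210 mg/dL, and the required infusion rate was recorded. Serum glucose was measured by analyzer.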

For data set [7], the system named is Mus musculus. The data set is described as follows: Increase in PYY level in GPR119 knockout mouse at 30 mg/kg, po after 60 mins. Format: functional, organism-based. Further details: dose 30 mg/kg. Summed up: (§2)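 Wild-type and GPR119 knockout mice, fasted overnight, were dosed by oral gavage (30 mg/kg, 10 mL/kg, 0.5% HPMC/0.1% Tween80 vehicle). Plasma was obtained from cardiac blood at 60 min in chilled K2-EDTA containing DPP-4 inhibitor and aprotinin, then stored at −80 °C. Hormone levels were compared with vehicle; n = 8–10.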

Data set [8] relates to Mus musculus. The data set can be described thus: Increase in glucagon level in GPR119 transgenic wild type mouse at 30 mg/kg, po after 60 mins relative to control. Format: functional. Summed up: as §2
In data set [9] the test system is Mus musculus. The data set is described as follows: Increase in GLP-1 level in GPR119 knockout mouse at 30 mg/kg, po after 60 mins by electrochemiluminescence assay. Type of data set: functional, organism-based. Further details: dose 30 mg/kg. Summed up: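 Wild-type and GPR119 knockout mice, fasted overnight, received vehicle (0.5% HPMC/0.1% Tween80) or 30 mg/kg by oral gavage at 10 mL/kg. At 60 min, blood was taken by cardiac puncture under isoflurane into chilled K2-EDTA tubes with DPP-4 inhibitor and aprotinin (250 KIU/mL). Plasma was spun at 4 °C and stored at −80 °C. Total GLP-1 was measured by electrochemiluminescence immunoassay; n = 10.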

The nature of data set [10]: Induction of GLP1 secretion in mouse GLUTag cells after 2 hrs. Format: functional, cell-based. Summed up: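 GLUTag cells were grown to 80% confluence on Matrigel-coated plates in DMEM with 2 mM L-glutamine and 10% FBS. They were preincubated 30 min in Krebs-Ringer buffer (10 mM D-glucose, 0.1% BSA, DPP-IV inhibitor). Compound was then added at varying concentrations in the same buffer for 2 h at 37 °C, 5% CO2. Cleared supernatant was assayed for amidated (active) GLP-1 by sandwich electrochemiluminescence immunoassay.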

Data set [11] in a line: Equilibrium solubility of the compound in fasted simulated intestinal fluid. Format: physicochemical.
Data set [12] is described as follows: Oral bioavailability in mouse at 30 mg/kg. Conditions: in vivo. Format: ADME, organism-based.

In brackets after ≈: the same amount, converted by molar mass. Activity calls are given as the source filed them. The calls are words filed in the database; no cut-off is given here.

Take `CC(C)OC(=O)N1CCC(Oc2ncnc3c2CCN3c2ccc(S(C)(=O)=O)cc2F)CC1`: the Kp in data set [1] was found to be 0.7. For the same compound, the concentration in data set [2] peaked (Cmax) at 9 µM. The Activity result in data set [3] is on record as “Non-toxic”. Moreover, the outcome in [4], in data set [5] and in data set [6] was Active. Moreover, the outcome in data set [7] and in data set [9] was inactive. Besides, the “fold change (FC)” value in data set [8] is on record as 2. Moreover, a half-maximal effect in data set [10] (EC50) was put at 20 nM. In addition, the thermodynamic solubility (in general, solubility found after equilibrating the solid with the medium) in data set [11] was 4 µg/mL (≈ 8.36 µM). Moreover, the bioavailability (in general, the share of a dose that reaches the circulation, judged against a reference dose that is usually intravenous) in data set [12] was 40%.
